Structures are written as SMILES.

The nature of the data set: Toxicity liver stage against HepG2, at 10uM. Format: cell-based. Also on record: test concentration 10 uM, cell line HepG2-A16-CD81EGFP. The settings on record: human, HepG2-A16-CD81EGFP cells; read-out: INHIBITION
Put shortly:
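Uninfected HepG2-A16-CD81EGFP cells, 3 × 10^3 per well, 1536-well, plated on prespotted compound at 10 μM final, parasite-free screening media added to match infected plates; puromycin 10 μM positive, DMSO 0.5% negative; run in parallel with 48 h PbLuc assay at 37 °C, 5% CO2; viability by CellTiter-Glo luminescence, normalized to controls.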
For the compound `N#Cc1ccc(CN2CCC(CCc3ccc(O)cc3)CC2)cc1`, the cytotoxicity at 10 µM came out at 38.8%. Turning to `CCOCc1nc(N2CCCC2)sc1C(=O)NCCC(=O)OCC`, the cytotoxicity at 10 µM is -3.66%. As for `CCN1CCN(C(=O)CCn2cccc2)CC1`, the cytotoxicity at 10 µM is 7.66%. Turning to `O=C1CCNc2ncc(-c3cccc(Cl)c3)cc2CN1C1CC1`, the cytotoxicity at 10 µM is 8.55%. `CC(C)CCc1cc(C(=O)O)nc2[nH]c(=O)[nH]c(=O)c12`: the cytotoxicity at 10 µM is 4.31%. Turning to `COc1cc2nc(C)n(CC(=O)NCCN(C)C)c(=O)c2cc1OC`, the cytotoxicity at 10 µM was -7.18%.

As to `O=C(Cc1csc(-c2ccccc2F)n1)NCc1ccc(C(=O)O)cc1`, the cytotoxicity at 10 µM was -3.85%.

On to `CC(C)C(=O)N1CCN(c2cc(N(C)C)cnn2)CC1`, for which the cytotoxicity at 10 µM is -6.45%.

Take `CO[C@H]1CCN(C(=O)c2cc(C)on2)C[C@@H]1Cc1ccccc1`: the cytotoxicity at 10 µM turned out to be 4.06%.

On to `Cc1nnc(C[C@@H]2COC[C@H]3CN(C(=O)c4ccco4)C[C@@H]23)o1`, for which the cytotoxicity at 10 µM was -8.75%. For `CCC(C)N1CCc2nc(N3CCCC3)nc(NC(C)C)c2C1` (stereo not given), the cytotoxicity at 10 µM came out at 8.53%. Consider `O=C(NC1CC1)[C@H]1C[C@H]2OCC[C@H]2N(Cc2ccco2)C1`, for which the cytotoxicity at 10 µM is 8.88%. The value for `O=c1[nH]c2nc(N3CCCC3)ncc2c(=O)n1-c1cccc(F)c1` was 8.24%; that for `O=C1CC(c2ccc(O)cc2)c2c(n3ccsc3nc2=O)N1` (stereo not given) was -3.12%. Turning to `CC(C)c1noc(-c2ccc(-n3cnc(C(=O)O)c3)nc2)n1`, the cytotoxicity at 10 µM is -2.06%. For `COc1ccc(-c2nnsc2C(=O)N2CCN(C(C)=O)CC2)cc1`, the cytotoxicity at 10 µM was -0.145%.

On to `CCCN1CCN(C(=O)c2ccn(COc3ccc(F)cc3)n2)CC1`, for which the cytotoxicity at 10 µM turned out to be 8.88%. On to `CC(C)C(=O)N1CCN(c2ncnc3cc4c(cc23)OCCO4)CC1`, for which the cytotoxicity at 10 µM is 2.41%. `Cc1cc(N2CCOC(c3ccccn3)C2)nc(N)n1` (stereo not given): the cytotoxicity at 10 µM was found to be 4.4%. As to `CN(C)Cc1cccc(-c2cccnc2C(=O)NCc2ccco2)c1`, the cytotoxicity at 10 µM was found to be 4.16%. With `CCC(=O)N1CCCCC[C@@H]2[C@@H]1[C@H](c1cccc(F)c1)CN2C`, the cytotoxicity at 10 µM was found to be 8.63%.

`CCOCCCNS(=O)(=O)c1ccc2c(c1)NC(=O)C(C)O2` (stereo not given): the cytotoxicity at 10 µM is -3.57%. Turning to `O=C(O)c1ccccc1-c1ccc(Cn2c(=O)cc[nH]c2=O)cc1`, the cytotoxicity at 10 µM stood at 5.64%. Under `NCC(=O)N1CCCC(O)(CN2CCN(c3ccccc3)CC2)CC1` (stereo not given) stands -7.58%; under `Cc1cc(N2CCC(Cc3cnccn3)C2)ncn1` (stereo not given), -3.24%. `Cc1ccc(CN2CCc3nc(C(C)C)nc(O)c3CC2)s1`: the cytotoxicity at 10 µM came to 0.913%. `COc1ccc(CN(C)[C@@H]2CN(C(=O)c3cnn(C)c3)C[C@H]2O)cc1`: the cytotoxicity at 10 µM is -21.9%. For `CNc1cncc(C2CCCN2C(=O)c2ccc3nc(C)[nH]c3c2)n1` (stereo not given), the cytotoxicity at 10 µM is -8.94%. Regarding `O=C(N[C@@H]1CN(Cc2ccc(F)c(F)c2)C[C@H]1O)c1cscn1`, the cytotoxicity at 10 µM was -3.78%. For `CC(CCc1cccn1C)NC(=O)Nc1cccn(C)c1=O` (stereo not given), the cytotoxicity at 10 µM was 3.14%. The value for `Cn1c(N)nnc1SC1CCCN(c2ccccc2)C1=O` (stereo not given) was 0.296%. In the case of `CC(C)c1nc(NS(=O)(=O)c2ccccc2Cl)no1`, the cytotoxicity at 10 µM was 10%. For the compound `Cc1ccccc1NC(=O)CCNC(=O)c1ccoc1`, the cytotoxicity at 10 µM was -0.714%. In the case of `CCOc1cc(NC(=O)N2CCOC3(CCC3)C2)ccc1C`, the cytotoxicity at 10 µM is -0.535%.

Consider `COC1CCN(CC(=O)NCc2ccc(OCC(N)=O)cc2)CC1`, for which the cytotoxicity at 10 µM is -0.094%. For the compound `O=C(CNC1(c2ccc(Cl)cc2)CCOCC1)NC1CCCC1`, the cytotoxicity at 10 µM turned out to be 2.32%. Turning to `Cc1nc(CN(C)Cc2cc3c(cc2OC(F)F)OCO3)cs1`, the cytotoxicity at 10 µM amounted to 8.68%. `CCCn1nc2c(cc1=O)CN(Cc1c(C)noc1C)CC2`: the cytotoxicity at 10 µM is -5.03%. `Cc1ccc(C)c(NC(=O)Cc2c(C)nc3c(c2C)c(=O)[nH]n3C)c1`: the cytotoxicity at 10 µM is 15.4%. On to `O=C(NCc1ccncc1)N(Cc1ccc(F)cc1F)C1CC1`, for which the cytotoxicity at 10 µM was 3.9%.

For `CCc1noc(C(C)N2CCN(CC(=O)N3CCOCC3)CC2)n1` (stereo not given), the cytotoxicity at 10 µM is 6.01%. Take `CNC(=O)c1cccc(CCNc2ccccn2)c1`: the cytotoxicity at 10 µM was 1.68%. On to `CC1CCN(CC2CCN(C(=O)c3c[nH]c4ncccc34)CC2)CC1`, for which the cytotoxicity at 10 µM worked out at 10%. In the case of `CCNC(=O)CNC(=O)c1ccn(S(=O)(=O)c2ccc(C)cc2)c1`, the cytotoxicity at 10 µM is -5.73%. Under `CCn1nc2c(cc1=O)CN(CCOc1ccccc1C#N)CC2` stands 19.2%; under `O=S(=O)(NCCc1nnc2ccccn12)c1cccnc1`, 1.9%; under `COc1cc(C(=O)NCCc2cccc(C)c2)on1`, 0.572%. For `N#Cc1cc(F)c(NCCCOCC2CCOC2)c(F)c1` (stereo not given), the cytotoxicity at 10 µM worked out at 6.43%. With `COCC(NC(=O)NCc1sccc1C)c1ccco1` (stereo not given), the cytotoxicity at 10 µM is -3.25%. Consider `CC(C)(C)NC(=O)CNc1ccc(C#N)c(C(F)(F)F)c1`, for which the cytotoxicity at 10 µM was -1.28%. On to `Cc1cc(N2CCC(N(C)C(=O)c3ccccc3)CC2)nc(C)n1`, for which the cytotoxicity at 10 µM is -4.69%. Regarding `CN(C)C(CNC(=O)c1cccc(-n2cnnn2)c1)c1ccccc1Cl` (stereo not given), the cytotoxicity at 10 µM was -6.08%. As for `O=C(NCC1Cn2nnc(-c3ccsc3)c2CO1)N1CCCC1` (stereo not given), the cytotoxicity at 10 µM was -110%. Under `Cc1occc1C(=O)N1CCN2C[C@H](Oc3cccnc3)C[C@H]2C1` stands -4.15%. For `CCOc1ccccc1CC(=O)N1C[C@@H](C(=O)O)[C@H](C2CC2)C1`, the cytotoxicity at 10 µM was found to be 1.12%. For the compound `Nc1ccc(-c2cc(O)cc(CCC3CCCCN3)c2)cn1` (stereo not given), the cytotoxicity at 10 µM is -9.66%. Turning to `Cc1nc(N(C)C)ncc1C(=O)N[C@H]1Cc2ccccc2[C@@H]1N`, the cytotoxicity at 10 µM was 1.81%.

For `CC1CCN(S(=O)(=O)N2CCc3c(c(C(=O)O)nn3CC3CC3)C2)CC1`, the cytotoxicity at 10 µM is -0.65%. As to `CN(C)C(=O)N1CC[C@@H](c2ccc3ccccc3c2)[C@H](O)C1`, the cytotoxicity at 10 µM was -5.81%. Regarding `Cc1ccccc1[C@@H]1CN(Cc2c(C)noc2C)C[C@H]1C(=O)O`, the cytotoxicity at 10 µM is -7.74%. Under `COC(=O)[C@@H]1CCCN1C(=O)c1cn(CCCc2ccccc2)nn1` stands 3.15%. `COc1cccc2ncn(C(C)Cn3cccn3)c(=O)c12` (stereo not given): the cytotoxicity at 10 µM was 1.37%.

With `Cc1ccc(N2CCN(C(=O)CCc3n[nH]c(C)n3)CC2=O)cc1`, the cytotoxicity at 10 µM is -4.06%.

With `CSc1ncc(C(=O)NCc2cc3n(n2)CCCN(CC(C)C)C3)cn1`, the cytotoxicity at 10 µM amounted to 5.89%. As to `Cc1c[nH]c(CN2CC[C@@]3(O)CCN(C(=O)C4CCC4)C[C@H]3C2)n1`, the cytotoxicity at 10 µM turned out to be 1.27%.

Turning to `O=C(NCCc1csc(-c2ccncc2)n1)C1CC(=O)N(C2CC2)C1` (stereo not given), the cytotoxicity at 10 µM is -8.44%. Turning to `CCOCCNc1nc(C2CCCC2)nc2c1cnn2C`, the cytotoxicity at 10 µM is -11%. Under `Cn1ccnc1CN1CCN(Cc2ccc(C#N)cc2)CC1` stands -10.3%. Regarding `NC(=O)C1CN(C(=O)Nc2ccccc2SC2CCCC2)CCO1` (stereo not given), the cytotoxicity at 10 µM was -5.15%. Consider `Cc1cnn(C2CCCN(C(=O)CCc3cnn(C)c3)C2)c1` (stereo not given), for which the cytotoxicity at 10 µM is -11.1%.

`NC(=O)c1cccc(CN2CCc3c(ncn3C3CC3)C2)c1`: the cytotoxicity at 10 µM was -4.6%. Under `CCN(CC)CC(=O)N1CCN(c2nc(C)cc(OC)n2)CC1` stands -10.4%. `NC(=O)Cn1cc(NC(=O)N2CCCCCC2)cn1`: the cytotoxicity at 10 µM was -11.8%. The value for `Cc1cnn(CC2CCCN2Cc2ncc(-c3ccc(F)cc3)o2)c1` (stereo not given) was -17.6%.

For `O=C(c1cccc2c1OCCO2)N1CCCC1c1noc(C2CC2)n1` (stereo not given), the cytotoxicity at 10 µM is -14.5%. For `CCC(O)CN1CCN(C(=O)c2ccn(-c3ccccc3)n2)CC1` (stereo not given), the cytotoxicity at 10 µM is -9.33%. In the case of `O=C(NCCc1ccccn1)C1CC(=O)N(CC(F)(F)F)C1` (stereo not given), the cytotoxicity at 10 µM was -25.2%. For the compound `Cc1ccc(CC(=O)N2CCN(c3nccs3)CC2)s1`, the cytotoxicity at 10 µM is -13%.

As for `CCOCC(O)CN1CCN(C(=O)C2CCCCC2)CC1` (stereo not given), the cytotoxicity at 10 µM was -21.5%. For the compound `Cc1cnc(CN(C)C2CCN(CCc3cnn(C)c3)C2)o1` (stereo not given), the cytotoxicity at 10 µM was determined as 5.44%.

With `COC(CNC(=O)N1CCC(n2cncn2)CC1)c1ccccc1` (stereo not given), the cytotoxicity at 10 µM is 4.33%.

`CCc1nc(CN(C)C2CCN(Cc3ccc(C#N)cc3F)C2)no1` (stereo not given): the cytotoxicity at 10 µM was -7.12%. `O=C(NCc1cccs1)[C@]12COC[C@H]1CN(c1ncccn1)C2`: the cytotoxicity at 10 µM was 11.6%. Under `CC(=O)NC1CCN(c2ccnc(C3CCNCC3)c2)CC1` stands -6.15%. The value for `COCCO[C@@H]1CCN(C(=O)c2ccc(C)o2)[C@@H]1Cc1cccnc1` was -12.2%; that for `O=S(=O)(c1cccs1)N1CC[C@H]2[C@H]1CCN2CC1CC1` was 2.94%. With `COCC1COCCC12CCN(CCc1ccccc1)CC2` (stereo not given), the cytotoxicity at 10 µM is -26%. In the case of `Cc1ccc(N2C[C@@H]3CN(Cc4ccoc4)CCO[C@@H]3C2)nn1`, the cytotoxicity at 10 µM is -12.8%. In the case of `CS(=O)(=O)NC[C@H]1OC[C@H]2CN(CCc3ccccc3)CC[C@H]21`, the cytotoxicity at 10 µM was -3.53%.

With `CCN1CCCC12CCCN(c1ncccn1)C2` (stereo not given), the cytotoxicity at 10 µM came to 0.113%. With `CC(C)N1CCc2c(c(COc3cncnc3)nn2CC2CC2)C1`, the cytotoxicity at 10 µM was 1.7%. The value for `CC(C)(N)CNS(=O)(=O)Cc1cccc2cccnc12` was 14.5%; that for `O=C(c1cc[nH]n1)N1CCC2(CC1)CC(Oc1cccnc1)CO2` (stereo not given) was 6.7%. For the compound `CN(C)c1ncc(C(=O)N2C[C@H]3CC(Oc4ccccc4)C[C@H]3C2)cn1` (stereo not given in full), the cytotoxicity at 10 µM is 2.54%. `Cc1cccc(S(=O)(=O)N2C[C@@H]3C[C@H](C(=O)NCC4CC4)[C@H](C2)O3)c1`: the cytotoxicity at 10 µM was -2.35%.

These data come from ChEMBL document CHEMBL4513216, “Probing the Open Global Health Chemical Diversity Library for Multistage-Active Starting Points for Next-Generation Antimalarials” (ACS Infect Dis, 2020).
